According to ChEMBL document CHEMBL1125770, “Synthesis and antitumor properties of activated cyclophosphamide analogues” (J Med Chem, 1991):

Legend:
[1] = Half-life in 4:6 acetone/ 1.0 M HEPES buffer, pH 7.4, 37 degree celsius; format: ADME
Outline: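 Generation of 4 from the 4-hydroxy compounds followed by ³¹P NMR in 4:6 acetone/1.0 M HEPES, pH 7.4, 37 °C; half-time of phosphoramide mustard release recorded.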

[2] = test system: L1210; assay: In vitro antitumor activity against cyclophosphamide-resistant L1210/CP cells; format: functional, Mus musculus
Outline: (§1)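 Clonogenic assay on L1210 and P388 leukemia cells, wild-type (/O) and cyclophosphamide-resistant (/CP) lines, with 1-h drug exposure. LC99 is the concentration that cuts colony formation to 1% of control. It comes from linear regression of log survival vs concentration, at least three determinations.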

[3] = test system: L1210; assay: In vitro antitumor activity against wild-type L1210/0 cells; format: functional, Mus musculus; outline: as §1
[4] = test system: L1210; assay: Resistance factor for LC99 of resistant (L1210/CP) to that of LC99 for wild type (L1210/0).; format: functional, Mus musculus
Outline: (§2)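 Resistance factor is LC99 in the cyclophosphamide-resistant line divided by LC99 in the matching wild-type line. Each LC99 comes from a clonogenic assay with 1-h drug exposure, by linear regression of log survival vs concentration, at least three determinations.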

[5] = test system: P388; assay: In vitro antitumor activity against cyclophosphamide-resistant P388/CP cells; format: functional, Mus musculus; outline: as §1
[6] = test system: P388; assay: In vitro antitumor activity against wild-type P388/0 cells; format: functional, Mus musculus; outline: as §1
[7] = test system: P388; assay: Resistance factor for LC99 of resistant (P388/CP) to that of LC99 for wild type (P388/0).; format: functional, Mus musculus; outline: as §2
[8] = test system: L1210; assay: In vivo antitumor activity against intraperitoneal murine cyclophosphamide resistant L1210 Leukemia cells at 170 umol/kg; format: functional, Mus musculus
Outline: (§3)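 NCI L1210 protocol. Tumor propagated in DBA/2 mice; tests done in B6D2F1 mice, six per group, given 10⁶ L1210 cells ip. One ip dose of drug suspended in 2% (carboxymethyl)cellulose (or vehicle alone) given 24 h later. Survival followed daily for 30 days. %T/C = 100 × treated/control survival time.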

[9] = test system: L1210; assay: In vivo antitumor activity against intraperitoneal murine cyclophosphamide resistant L1210 Leukemia cells at 510 umol/kg; format: functional, Mus musculus; outline: as §3
[10] = test system: L1210; assay: In vivo antitumor activity against intraperitoneal murine cyclophosphamide resistant L1210 Leukemia cells at 680 umol/kg; format: functional, Mus musculus; outline: as §3
[11] = test system: L1210; assay: In vivo antitumor activity against intraperitoneal murine cyclophosphamide resistant L1210 Leukemia cells at 340 umol/kg; format: functional, Mus musculus; outline: as §3
[12] = test system: L1210; assay: In vivo antitumor activity against intraperitoneal murine wild type L1210 Leukemia cells at 170 umol/kg; format: functional, Mus musculus; outline: as §3
[13] = test system: L1210; assay: In vivo antitumor activity against intraperitoneal murine wild type L1210 Leukemia cells at 510 umol/kg; format: functional, Mus musculus; outline: as §3
[14] = test system: L1210; assay: In vivo antitumor activity against intraperitoneal murine wild type L1210 Leukemia cells at 680 umol/kg; format: functional, Mus musculus; outline: as §3
[15] = test system: L1210; assay: In vivo antitumor activity against intraperitoneal murine wild type L1210 Leukemia cells at 340 umol/kg; format: functional, Mus musculus; outline: as §3

Structure (SMILES) | half-life [1] [h] | LC99 [2] [µM] | LC99 [3] [µM] | RF [4] | LC99 [5] [µM] | LC99 [6] [µM] | RF [7] | T/C [8] [%] | T/C [9] [%] | T/C [10] [%] | T/C [11] [%] | T/C [12] [%] | T/C [13] [%] | T/C [14] [%] | T/C [15] [%]
O=[P@]1(N(CCCl)CCCl)N[C@H](OO)C[C@@H](c2cccnc2)O1 | 1.75 | 56 | 36 | 1.6 | 34 | 33 | 1 | – | – | – | – | – | – | – | –
CC(C)[C@@H]1C[C@@H](OO)N[P@](=O)(N(CCCl)CCCl)O1 | > 8.33 | 86 | 110 | 1 | – | 61 | 0.7 | – | – | – | – | – | – | – | –
O=[P@]1(N(CCCl)CCCl)N[C@H](OO)C[C@@H](c2ccncc2)O1 | 1.83 | 57 | 53 | 1.1 | 23 | 44 | 0.5 | 119 | 138 | 150 | 131 | 130 | 160 | 190 | 150
O=P1(N(CCCl)CCCl)NCCCO1 (stereo not given) [CYCLOPHOSPHAMIDE ANHYDROUS] | – | – | – | – | – | – | – | 105 | 110 | – | 95 | 150 | 208 | – | –
O=[P@]1(N(CCCl)CCCl)N[C@H](OO)C[C@@H](c2ccc(F)cc2)O1 | 3.42 | 8 | 7 | 1.2 | 5 | 6 | 1.2 | – | – | – | – | – | 188 | – | 163
Cc1ccc([C@@H]2C[C@@H](OO)N[P@](=O)(N(CCCl)CCCl)O2)cc1 | 4 | 6 | 5 | 1.2 | 3 | 3 | 1 | – | – | – | – | – | 175 | 175 | 150
O=[N+]([O-])c1ccc([C@@H]2C[C@@H](OO)N[P@](=O)(N(CCCl)CCCl)O2)cc1 | 3.17 | 8 | 8 | 1 | 3 | 7 | 0.4 | – | – | – | – | – | 185 | 205 | 163
O=[P@]1(N(CCCl)CCCl)N[C@H](OO)C[C@@H](c2ccccc2)O1 | 2.17 | 29 | 9 | 3.2 | 15 | 6 | 2.5 | – | – | – | – | 117 | – | – | 144
O=[P@@]1(N(CCCl)CCCl)N[C@H](OO)C[C@@H](c2ccccc2)O1 | 1.53 | 26 | 20 | 1.3 | 21 | 16 | 1.3 | – | – | – | – | – | – | – | –
C[C@@H]1C[C@@H](OO)N[P@](=O)(N(CCCl)CCCl)O1 | > 8.33 | 180 | 39 | 4.6 | 69 | 26 | 2.7 | – | – | – | – | – | – | – | 138
O=P1(N(CCCl)CCCl)NC(OO)CCO1 (stereo not given) [PERFOSFAMIDE] | 0.25 | 140 | 8 | 17 | 60 | 6 | 10 | 115 | – | – | 110 | 140 | – | – | 171
O=[P@]1(N(CCCl)CCCl)N[C@H](OO)C[C@@H](CCc2ccccc2)O1 | > 8.33 | 9 | 13 | 0.7 | 5 | 10 | 0.5 | – | – | – | – | – | – | – | 106
